ChEMBL document CHEMBL4715736, “Identification of anticancer agents based on the thieno[2,3-b]pyridine and 1H-pyrazole molecular scaffolds” (2016)

Columns and labels:
Format in all cases: functional
Settings in all cases: read-out: Activity
MOLT-4 = assay: Growth inhibition of human MOLT-4 cells assessed as cell growth at 10 uM incubated for 48 hrs by sulforhodamine B assay relative to control
Summary of the method: (§1)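 Submitted to the NCI Developmental Therapeutics Program for the NCI60 human tumour cell line panel. First screen at a single 10 µM concentration. Read-out is growth relative to untreated control cells set at 100%.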

SR = assay: Growth inhibition of human SR cells assessed as cell growth at 10 uM incubated for 48 hrs by sulforhodamine B assay relative to control
Summary of the method: (§2)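 Run by the NCI Developmental Therapeutics Program as part of its 60-line human tumour panel. Each compound tested at a single 10 µM dose. Growth expressed as % relative to untreated control cells (100%).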

HOP-62 = assay: Growth inhibition of human HOP-62 cells assessed as cell growth at 10 uM incubated for 48 hrs by sulforhodamine B assay relative to control; summary of the method: as §1
NCI-H226 = assay: Growth inhibition of human NCI-H226 cells assessed as cell growth at 10 uM incubated for 48 hrs by sulforhodamine B assay relative to control; summary of the method: as §1
NCI-H460 = assay: Growth inhibition of human NCI-H460 cells assessed as cell growth at 10 uM incubated for 48 hrs by sulforhodamine B assay relative to control; summary of the method: as §1
NCI-H522 = assay: Growth inhibition of human NCI-H522 cells assessed as cell growth at 10 uM incubated for 48 hrs by sulforhodamine B assay relative to control; summary of the method: as §1
HCT-116 = assay: Growth inhibition of human HCT-116 cells assessed as cell growth at 10 uM incubated for 48 hrs by sulforhodamine B assay relative to control; summary of the method: as §1
HCT-15 = assay: Growth inhibition of human HCT-15 cells assessed as cell growth at 10 uM incubated for 48 hrs by sulforhodamine B assay relative to control; summary of the method: as §1
HT-29 = assay: Growth inhibition of human HT-29 cells assessed as cell growth at 10 uM incubated for 48 hrs by sulforhodamine B assay relative to control; summary of the method: as §1
KM12 = assay: Growth inhibition of human KM12 cells assessed as cell growth at 10 uM incubated for 48 hrs by sulforhodamine B assay relative to control; summary of the method: as §1
SNB-19 = assay: Growth inhibition of human SNB-19 cells assessed as cell growth at 10 uM incubated for 48 hrs by sulforhodamine B assay relative to control; summary of the method: as §2
SNB-75 = assay: Growth inhibition of human SNB-75 cells assessed as cell growth at 10 uM incubated for 48 hrs by sulforhodamine B assay relative to control; summary of the method: as §2
Malme-3M = assay: Growth inhibition of human Malme-3M cells assessed as cell growth at 10 uM incubated for 48 hrs by sulforhodamine B assay relative to control; summary of the method: as §1
M14 = assay: Growth inhibition of human M14 cells assessed as cell growth at 10 uM incubated for 48 hrs by sulforhodamine B assay relative to control; summary of the method: as §1
SK-MEL-2 = assay: Growth inhibition of human SK-MEL-2 cells assessed as cell growth at 10 uM incubated for 48 hrs by sulforhodamine B assay relative to control; summary of the method: as §2
SK-MEL-5 = assay: Growth inhibition of human SK-MEL-5 cells assessed as cell growth at 10 uM incubated for 48 hrs by sulforhodamine B assay relative to control; summary of the method: as §2
UACC-257 = assay: Growth inhibition of human UACC-257 cells assessed as cell growth at 10 uM incubated for 48 hrs by sulforhodamine B assay relative to control; summary of the method: as §2
SK-OV-3 = assay: Growth inhibition of human SK-OV-3 cells assessed as cell growth at 10 uM incubated for 48 hrs by sulforhodamine B assay relative to control; summary of the method: as §2
786-0 = assay: Growth inhibition of human 786-0 cells assessed as cell growth at 10 uM incubated for 48 hrs by sulforhodamine B assay relative to control
Summary of the method: (§3)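 NCI Developmental Therapeutics Program NCI60 panel. Compounds that were active in the 10 µM one-dose screen went on to dose–response testing. Growth at each concentration is expressed relative to untreated control (100%). GI50 (concentration giving 50% of maximal inhibition of proliferation) and TGI (concentration giving total growth inhibition) were derived from the curves.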

A498 = assay: Growth inhibition of human A498 cells assessed as cell growth at 10 uM incubated for 48 hrs by sulforhodamine B assay relative to control; summary of the method: as §3
RXF 393 = assay: Growth inhibition of human RXF 393 cells assessed as cell growth at 10 uM incubated for 48 hrs by sulforhodamine B assay relative to control; summary of the method: as §2
SN12C = assay: Growth inhibition of human SN12C cells assessed as cell growth at 10 uM incubated for 48 hrs by sulforhodamine B assay relative to control; summary of the method: as §2
TK-10 = assay: Growth inhibition of human TK-10 cells assessed as cell growth at 10 uM incubated for 48 hrs by sulforhodamine B assay relative to control; summary of the method: as §2
UO-31 = assay: Growth inhibition of human UO-31 cells assessed as cell growth at 10 uM incubated for 48 hrs by sulforhodamine B assay relative to control; summary of the method: as §2
BT-549 = assay: Growth inhibition of human BT-549 cells assessed as cell growth at 10 uM incubated for 48 hrs by sulforhodamine B assay relative to control
Summary of the method: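 NCI Developmental Therapeutics Program NCI60 human tumour cell line panel, one-dose primary screen with every compound at 10 µM. Growth is expressed as % of untreated control cells (100%).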

Row | SMILES | growth at 10 µM (MOLT-4) [%] | growth at 10 µM (SR) [%] | growth at 10 µM (HOP-62) [%] | growth at 10 µM (NCI-H226) [%] | growth at 10 µM (NCI-H460) [%] | growth at 10 µM (NCI-H522) [%] | growth at 10 µM (HCT-116) [%] | growth at 10 µM (HCT-15) [%] | growth at 10 µM (HT-29) [%] | growth at 10 µM (KM12) [%] | growth at 10 µM (SNB-19) [%] | growth at 10 µM (SNB-75) [%] | growth at 10 µM (M14) [%] | growth at 10 µM (SK-MEL-2) [%] | growth at 10 µM (SK-MEL-5) [%] | growth at 10 µM (UACC-257) [%] | growth at 10 µM (SK-OV-3) [%] | growth at 10 µM (786-0) [%] | growth at 10 µM (A498) [%] | growth at 10 µM (RXF 393) [%] | further results
1 | CCOc1ccc(-c2cc(N)n(S(=O)(=O)c3ccc(OC)cc3)n2)cc1 | 85.2 | 116 | 122 | 97.7 | 98.8 | 101 | 96 | 98.7 | 105 | 123 | 96.3 | 89.9 | 120 | 110 | 97.5 | 86.6 | 114 | 108 | 92.5 | 95.9 | growth at 10 µM (Malme-3M): 114%; growth at 10 µM (SN12C): 85.5%; growth at 10 µM (TK-10): 130%; growth at 10 µM (UO-31): 91.2%; growth at 10 µM (BT-549): 111%
2 | CC(=O)c1cccc(NC(=O)c2sc3nc4c(cc3c2N)C(=O)CCC4)c1 | 107 | 91.1 | 97.9 | 102 | 108 | 87.1 | 108 | 93.7 | 96.9 | 95.2 | 99.5 | 94.2 | 100 | 103 | 96 | 99.3 | 102 | 97 | 86.9 | 104 | growth at 10 µM (SN12C): 109%; growth at 10 µM (TK-10): 89.3%; growth at 10 µM (UO-31): 99.7%; growth at 10 µM (BT-549): 93.7%
3 | Nc1c(C(=O)N(c2ccccc2)c2ccccc2)sc2nc3c(cc12)C(=O)CCC3 | 102 | 55.6 | 99.3 | 104 | 99.9 | 103 | 94.2 | 89.5 | 84.5 | 79 | 104 | 108 | 94.2 | 117 | 102 | 106 | 108 | 104 | 76.3 | 111 | growth at 10 µM (SN12C): 101%; growth at 10 µM (TK-10): 113%; growth at 10 µM (UO-31): 87%; growth at 10 µM (BT-549): 55.4%
